The chains are these.
B1: tRNA (parent)
chain: GUUCCGUUGGCGUAAUGGUAACGCGUCUCCCUCCUAAGGAGAAGACUGCGGGUUCGAGUCCCGUACGGAACG

Variants at the floor of the assay were thinned out. Bounds are passed on as bounds.

Variants of B1 are the subject of this data set. As to the kind of experiment: yeast fitness relative to wild type (ratio to wild type); higher = fitter; tRNA-Arg(CCU), competitive growth, 37 C, YPD. The method, boiled down:
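Variants of the tRNA-Arg(CCU) gene were chemically synthesised with a 3% per-site mutation rate across 69 sites and placed at the native genomic locus in Saccharomyces cerevisiae. Six parallel replicates of the pooled strains were competed in YPD at 37°C for 24 hours, and gene amplicons from the start and end populations were read by 100-nucleotide paired-end sequencing. Darwinian fitness relative to wild type was derived from changes in genotype frequencies. Genotypes required ≥ 100 starting reads, and estimates < 0.5 were set to 0.5.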
For the variant GUUCCGUUGGCGUAAUGGUAACGCAUCUCCCUCCUAAGGACAAGACUGCGGGUUCGAAUCCCGUACGGAACG, the yeast fitness is 0.975. As for GUUCCGUUGGCGUAAUGGUAACGCAUCUCCCUCUUAAGGAGAUGACUGCGGGUUCGAGUCCCGUACGGAACG, the figure is not above 0.5; as for GUUCCGUUGGCGUAAUGGUAACGCAUCUCCCUCCUAAGGAGAAGACUGUGGGUUCGAGGCCCGUACGGAACG, 0.54. In the case of GUUCCGUUGGCGUAAUGGUAACGCAUCUCCCUCCUAAGGAGAAGACUGAGGGUUCGAGUCCCGUACGGAACG, the yeast fitness was 0.691.

GUUCCGUUGGCGUAAUGGUAACGCAUCUCCCUCCUAAGGAGAAGACUGCGGGUUCGAGUUCCGUACGGAACG: the yeast fitness stood at 0.808.

On to GUUCCGUUGGCGUAAUGGUAACGCCUCUCCCUCCUAAGGAGACGACUGUGGGUUCGAGUCCCGUACGGAACG, for which the yeast fitness was 0.632. For GUUCCGUUGGCGUAAUGGUAACGCAUCUCCCUCCUAAGGAGAAGACUGCGGGUUCGAGUGCCCUACGGAACG the value was 0.548; for GUUCCGUUGGCGUAAUGGUAACGCAUCUCCCUCCUAAGGAAAAGACUGCGCGUUCGAGUUCCGUACGGAACG, not above 0.5. Take GUUCCGUUGGCGUAAUGGUAACGCAUCUCCCUCCUAAGGAAAAGACUGCGGGUUCGAGUCCCGUACGGAUCG: the yeast fitness was found to be 0.713. For GUUCCGUUGGCGUAAUGGUAACGCAUCUCCCUCCUAAGGAGAAGACUGCGGGUUCGAGUCCCGUACGAAACG the value was 1.02; for GUUCCGUUGGCGUAAUGGUAACGCAUCUCCCUCGUAAGGAGAAGACUGCCGGUUCGAGUCCAGUACGGAACG, not above 0.5. As for GUUCCGUUGGCGUAAUGGUAACGCAUCUCCCUCCUAAGGAGAACACUGCGGAUUCGAGUCCGGUACGGGACG, the figure is not above 0.5. With GUUCCGUUGGCGUAAUGGUAACGCAUCUCCCUCCUAAGGAGAAGACCGCGGGUUCGAGUUCCGUACGGAACG, the yeast fitness is 0.587. Take GUUCCGUUGGCGUAAUGGUAACGCCUCUCCCUCCUAAGGAGCAGACUGCGGGUUCGAGUCUCGUACGGAACG: the yeast fitness was not above 0.5. In the case of GUUCCGUUGGCGUAAUGGUAACGCCUCUCCCUCCUAUGGAGAAGACUACGGGUUCGAGUCUCGUACGGAACG, the yeast fitness is not above 0.5. For GUUCCGUUGGCGUAAUGGUAACGCAUCUCCCUCAUAAGGAGAAGACUGCGGGUUCGAGUCCCGUACGGAACG the value was 0.77.

In the case of GUUCCGUUGGCGUAAUGGUAACGCAUCUCCCUCUUAAGGAGAAGACUGCGGGUUCGAGUCCCGUACGGAACG, the yeast fitness was determined as 0.574.

In the case of GUUCCGUUGGCGUAAUGGUAACGCCUCUCCCUCCUAAGGGGAAGACUGCGGGUUCGAGUCGCAUACGGUACG, the yeast fitness is not above 0.5. With GUUCCGUUGGCGUAAUGGUAACGCAUCUCCCUGCUAAGGAGAAGACUGCGGGUUCGGACCCCGUUCGGAACG, the yeast fitness is not above 0.5. Regarding GUUCCGUUGGCGUAAUGGUAACGCAUCUCCCUCCUAAGGAAAAGACUGUGGGUUCGAGUCCCGUACGGUACG, the yeast fitness is 0.574.

GUUCCGUUGGCGUAAUGGUAACGCAUCUCCCUCCUAAGGAGAAGACUGCGGGUUUGAGUCCCGUACGGAACG: the yeast fitness came out at 0.84.

Turning to GUUCCGUUGGCGUAAUGGUAACGCAUCUCCCUCCUAAGGAGAAGACUGCGGGUUAGAGUCCCGUACGGAACG, the yeast fitness is 0.725. For the variant GUUCCGUUGGCGUAAUGGUAACGCAUCUCCCUCCUAAGGAGAAGACUGCGGGUACGAGUCCCGUAAGGAACG, the yeast fitness was not above 0.5.

GUUCCGUUGGCGUAAUGGUAACGCAUCUCCCUCCUAACGAGAAGACUACGGGUUCGAGUUCCGUACGGAACG: the yeast fitness is not above 0.5. For GUUCCGUUGGCGUAAUGGUAACGCAUCUCCCUCCUAAGCAGAAGACUGCGGGUUCGCGUCCCGUACGGAACG the value was not above 0.5; for GUUCCGUUGGCGUAAUGGUAACGCAUCUCCCUCCUAAGGAGAAGACUGCCGGUCCGAGUCCCGUACGGAACG, 0.627. For GUUCCGUUGGCGUAAUGGUAACGCAUCUCCCUCCUAAGGAGAAGACUGCGGGUUCGAGUCCCGUACAGAACG, the yeast fitness stood at 0.875. For GUUCCGUUGGCGUAAUGGUAACGCAUCUCCCUCGUAAGGAGAAGAUUGCGGGUACGAGUCCCGUACGGAACG the value was not above 0.5. As for GUUCCGUUGGCGUAAUGGUAACGCAUCUCCCUCCUAAGGAGAAGACUACGGGUUCGAGUCCCGUACGGAACG, the figure is 0.981. In the case of GUUCCGUUGGCGUAAUGGUAACGCAUCUCCCUCCUAAGGAGAAGACUGCGGUUCCGAGUCCCGUACGGAACG, the yeast fitness is not above 0.5. For GUUCCGUUGGCGUAAUGGUAACGCAUCUCCCUCCUAAGGAGAAGACCGCGGGUUCCAGUUCCGUACGGAUCG the value was not above 0.5; for GUUCCGUUGGCGUAAUGGUAACGCAUCUCCCUCCUAAGGAGAACACUGCGGGUUCGAGUCCCGUACGGAACG, 1.04.

With GUUCCGUUGGCGUAAUGGUAACGCAUCUCCCUCCUAAGGAGAAGACUGCGGGUUCGAGACCCGUACGGAACG, the yeast fitness worked out at 1.06. For GUUCCGUUGGCGUAAUGGUAACGCAUCUCCCACCUAAGGAGAAGACUGCGGGAUCGAGUCCCGUACGGACCG the value was not above 0.5.

On to GUUCCGUUGGCGUAAUGGUAACGCAUCUCCCUCCUAAGGAGAAGACUGCAGGUUCGAGUCCCGUAUGGAACG, for which the yeast fitness stood at 0.629. For the variant GUUCCGUUGGCGUAAUGGUAACGCAUCUCCCUCCUAAGGAGAAGACUGCGGGUUCGAGUCUCCUACGGAACG, the yeast fitness came out at 0.528.

Regarding GUUCCGUUGGCGUAAUGGUAACGCAUCUCCCUCCUAAGGAGAAGACUGCGGGUUCGAGUCCAGUCCGGAACG, the yeast fitness was 0.517. For GUUCCGUUGGCGUAAUGGUAACGCCUCUCCCUCCUAAGGGGAAGACAGCGGGUUCGCGUCCCAUACGGAACG the value was not above 0.5; for GUUCCGUUGGCGUAAUGGUAACGCAUCUCCCUCUUAAGGAGAAGACUGCGGGUUCGAGUCCCGUUCGGAACG, 0.671; for GUUCCGUUGGCGUAAUGGUAACGCAUCUCCCUCCUAAGGAGAAGACUGUGGGUUCGAGUCCCGUACGGACCG, 0.845. For GUUCCGUUGGCGUAAUGGUAACGCAGCUCCCUCCUAAGGAGAAGACUGCGGGUUCGAGUCCCGUACGGAACG the value was 0.805; for GUUCCGUUGGCGUAAUGGUAACGCACCUCCCUCCUAAGGAGAAGACUGCGGGUUCGAGUCCCGUACGGAACG, 0.947. For GUUCCGUUGGCGUAAUGGUAACGCAUCUCCCUCCUAAGGAGAAGAUUGCCGGUUCGAGUCCCGUACGGAACG the value was 0.556. As to GUUCCGUUGGCGUAAUGGUAACGCCUCUCCCUCCUAAGGAGAUGGCUGCGGGUUCGAGUCCCGUACGGAACG, the yeast fitness was found to be 0.518. For GUUCCGUUGGCGUAAUGGUAACGCAUCUCCCACCUAAGGAGAAGAUUGCGGGUUCGUGUCCCGUACGGAACG the value was 0.609. For GUUCCGUUGGCGUAAUGGUAACGCAUCUCCCUCCUAAGGAGAAGACUGCGGGAUCGAGUCCCGUACGGAACG the value was 0.741. As for GUUCCGUUGGCGUAAUGGUAACGCAUCUCCCUCCUAAGGAGAAGACUGCGGGCUCGAGUCCCGUACGGAACG, the figure is 0.819; as for GUUCCGUUGGCGUAAUGGUAACGCAUCUCCCUCCUAAGGAGAAGAAUGCGGCUUCGAGUCCCGUACGAAACG, not above 0.5; as for GUUCCGUUGGCGUAAUGGUAACGCAUCUCCCUCCUAAGGAGAAGACUGCGCGUUCGAGUCCCGUACGGAACG, 0.575. For the variant GUUCCGUUGGCGUAAUGGUAACGCAUCUCCCUCCUAAGGAAAAGACUGCGGGUUCAAGUCCCGUACGGAACG, the yeast fitness was 0.871.

Consider GUUCCGUUGGCGUAAUGGUAACGCAUCUCCCUCCUAAGGAGAAGACUGUGGGUUUGAGUCCCGUACGGAACG, for which the yeast fitness came to 0.683.

Consider GUUCCGUUGGCGUAAUGGUAACGCAUCUCCCUCCUAAGGAAAAGACUGCGGGUUCGAGUCACGUUCGGAACG, for which the yeast fitness was not above 0.5.

Turning to GUUCCGUUGGCGUAAUGGUAACGCAUCUCCCUCCUAAGGAGAAGACUGCGGGUUCGAGUCCUGUACGAAACG, the yeast fitness amounted to 0.641. For GUUCCGUUGGCGUAAUGGUAACGCAUCUCCCUCCUAAGGAGAAGACUCCGGGUUCGAGUCCAGUACGGAACG the value was 0.611; for GUUCCGUUGGCGUAAUGGUAACGCCUCUCCCUCCUAAGGAGUGGACUGCGGGCUCGAGUCCCGUGCGGAACG, not above 0.5; for GUUCCGUUGGCGUAAUGGUAACGCAUCUCCCACCUAAGGAGAAGACUGCGGGAUCGAGUCCCGUACGGAACG, not above 0.5.

Consider GUUCCGUUGGCGUAAUGGUAACGCAUCUCCCUCCUAAGGAGAAGAUUGCGGGUUCGGGUCCCGUACGGAACG, for which the yeast fitness is 0.676. Regarding GUUCCGUUGGCGUAAUGGUAACGCAUCUCCCUCCUAACGAGCAGACUGCGGGUUCGAGUCCCGUACGGAACG, the yeast fitness is not above 0.5.

Turning to GUUCCGUUGGCGUAAUGGUAACGCAUCUCCCUCCUAAGGAAAAGACUGCGGGUUCGAGUCCCGUACAGAACG, the yeast fitness stood at 0.59.

GUUCCGUUGGCGUAAUGGUAACGCAUCACCCUCCUAAGGAGAUGACUGCGGGUUCGAGUCCCGUACGGAACG: the yeast fitness amounted to 0.835.

Take GUUCCGUUGGCGUAAUGGUAACGCAUCUCCCUCCUAAGGAGAAGAGUGCGGGUUCGAGUCCCGUUCGGAACG: the yeast fitness was found to be 0.788. As for GUUCCGUUGGCGUAAUGGUAACGCAUCUCCCUCCUAAGGAGAAGACUGCGGGUUCGAGUACCGUAUGGAACG, the figure is not above 0.5; as for GUUCCGUUGGCGUAAUGGUAACGCCUCUCCCUCCUAAGGAGUAGACUGCGGGUUCGAGUCCCGUACGGAACG, 0.869. As for GUUCCGUUGGCGUAAUGGUAACGCAUCUCCCUCCUAAGGAGAAGACUGCGGGUUCGAGUACCGUACGGGACG, the figure is not above 0.5. As for GUUCCGUUGGCGUAAUGGUAACGCAUCUCCCCCCUAAGGAAAAGACUGCGGGUUCGAGUCCCGUACGGAACG, the figure is 0.546; as for GUUCCGUUGGCGUAAUGGUAACGCAUCUCCCACCUAAGGAGAAGACUGCGGGUGCAAGUCCCGUACGGAACG, not above 0.5; as for GUUCCGUUGGCGUAAUGGUAACGCAUCUCCCUCCUAAGGAGAAGACUGCGGGUUGGAGACCCAUACGGAACG, not above 0.5.

Turning to GUUCCGUUGGCGUAAUGGUAACGCAUCUCCCUCCUAAGGAGAAGACGGAGGGUUCGAGUCCCGUACGGAACG, the yeast fitness worked out at 0.548. Regarding GUUCCGUUGGCGUAAUGGUAACGCCUCUCCCUCCUAAGGCGAAGACUGUGGGUUCGAGUCCCGUACGGAACG, the yeast fitness is 0.76. For GUUCCGUUGGCGUAAUGGUAACGCAACUCCUUCCUAAAGAGGUGACUGCGGGUUCGAGUCCCGUACCGAACG, the yeast fitness worked out at 0.613. For GUUCCGUUGGCGUAAUGGUAACGCAUCUCCCUUCUAAGGAGAAGACUGCGGGUUCGAGUCCCGUACGGAACG the value was 0.655; for GUUCCGUUGGCGUAAUGGUAACGCAUCUCCCUCCUAAGGAGAAGACUGCGGAUUCGAGUCCCGUACGGAACG, 0.572; for GUUCCGUUGGCGUAAUGGUAACGCAUCUCCCUCCUAAGGAGAAGACUGCGGUUUCGAGUCCCGUACGGAACG, 0.627. GUUCCGUUGGCGUAAUGGUAACGCAUCUCCCUCCUAAGGAGAAGAAUGCGGGUUCGAGUCCCGUACGGAACG: the yeast fitness is 0.876. As to GUUCCGUUGGCGUAAUGGUAACGCAUCUCCCACCUAAGGAGAAGACUGCGGGUUCGAGUCCCGUACGGAACG, the yeast fitness came out at 0.744.

These data come from the RNAGym collection of RNA variant scans (doi:10.1126/science.aae0568).
